For experiment [1], the system named is Pseudomonas aeruginosa. Put plainly: Antimicrobial activity against carbapenem-resistant Pseudomonas aeruginosa clinical isolate.
In experiment [2] the test system is Pseudomonas aeruginosa. Nature of the experiment: Antimicrobial activity against carbapenem-resistant Pseudomonas aeruginosa clinical isolate. It is filed as functional.
Experiment [3] has as its system Pseudomonas aeruginosa. Nature of the experiment: Antimicrobial activity against Pseudomonas aeruginosa GY3 producing blaVIM-2 by E-test. Format: functional.
In experiment [4] the test system is Pseudomonas aeruginosa. Nature of the experiment: Antimicrobial activity against Pseudomonas aeruginosa PAO1 harboring pV2GY3 with blaVIM-2 and aac(6)'-32 by E-test. Format: functional. The essentials: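 Plasmid DNA from clinical strain GY3 was electroporated into PAO1. Transformants were selected on Luria-Bertani agar with 8 μg imipenem/ml and checked with MBL Etest strips and PCR for the MBL gene. MICs for the transformant were determined by Etest.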

The subject of experiment [5] is Pseudomonas aeruginosa. Nature of the experiment: Antimicrobial activity against Pseudomonas aeruginosa PAO1 by E-test. It is filed as functional.
Experiment [6] relates to Pseudomonas aeruginosa. Nature of the experiment: Antimicrobial activity against carbapenem-resistant Pseudomonas aeruginosa clinical isolate assessed as resistant isolates. It is filed as functional.
For experiment [7], the system named is Pseudomonas aeruginosa. Put plainly: Antimicrobial activity against carbapenem-susceptible Pseudomonas aeruginosa clinical isolate assessed as resistant isolates. It is filed as functional.
Experiment [8] has as its system Escherichia coli. Put plainly: Antimicrobial activity against Escherichia coli XL1-Blue by E-test. Format: functional.
For experiment [9], the system named is Escherichia coli. Put plainly: Antimicrobial activity against Escherichia coli XL1-Blue harboring pGTAAC-32 with cloned aac(6)'-32 by E-test.

Converted amounts (≈) assume the structure as drawn.

Usually MIC stands for the lowest concentration found to suppress growth. In the case of `C[C@@H](O)[C@H]1C(=O)N2C(C(=O)O)=C(S[C@@H]3CN[C@H](C(=O)N(C)C)C3)[C@H](C)[C@H]12` [MEROPENEM], the MIC against Pseudomonas aeruginosa [1] turned out to be 8 mg/L (≈ 20.9 µM); with Pseudomonas aeruginosa [2], 8 mg/L (≈ 20.9 µM); against Pseudomonas aeruginosa [3], 16 mg/L (≈ 41.7 µM); against Pseudomonas aeruginosa [4], 16 mg/L (≈ 41.7 µM); with Pseudomonas aeruginosa [5], 0.38 mg/L (≈ 0.991 µM). In addition, in the experiment with Pseudomonas aeruginosa [6], the Activity worked out at 68%.

On to `C[C@H]1[C@H](NC(=O)/C(=N\OC(C)(C)C(=O)O)c2csc(N)n2)C(=O)N1S(=O)(=O)O` [AZTREONAM], for which the MIC against Pseudomonas aeruginosa [3] and against Pseudomonas aeruginosa [4] was 2 mg/L (≈ 4.59 µM) in each case.

`CCN1CCN(C(=O)N[C@@H](C(=O)N[C@@H]2C(=O)N3[C@@H]2SC(C)(C)[C@@H]3C(=O)O)c2ccccc2)C(=O)C1=O` [PIPERACILLIN]: the Activity was found to be 9% in the experiment on Pseudomonas aeruginosa [7] and 28% in the experiment with Pseudomonas aeruginosa [6]. The minimum inhibitory concentration (MIC) with Pseudomonas aeruginosa [3] was determined as 16 mg/L (≈ 30.9 µM); with Pseudomonas aeruginosa [4], 16 mg/L (≈ 30.9 µM); against Pseudomonas aeruginosa [5] it was 2 mg/L (≈ 3.86 µM).

As for `CC1(C)S[C@@H]2[C@H](NC(=O)[C@H](C(=O)O)c3ccsc3)C(=O)N2[C@H]1C(=O)O` [TICARCILLIN], the results for the Activity with Pseudomonas aeruginosa [7] and with Pseudomonas aeruginosa [6] were 11% and 34%, respectively. The MIC against Pseudomonas aeruginosa [3] was greater than 256 mg/L; with Pseudomonas aeruginosa [4], greater than 256 mg/L; with Pseudomonas aeruginosa [5], 12 mg/L (≈ 31.2 µM).

In the case of `CC(C)(O/N=C(\C(=O)N[C@@H]1C(=O)N2C(C(=O)[O-])=C(C[n+]3ccccc3)CS[C@H]12)c1csc(N)n1)C(=O)O` [CEFTAZIDIME], the Activity in the experiment with Pseudomonas aeruginosa [7] worked out at 11%; with Pseudomonas aeruginosa [6] it was 46%. In addition, the results for the minimal inhibitory concentration (MIC) against Pseudomonas aeruginosa [3], with Pseudomonas aeruginosa [4] and against Pseudomonas aeruginosa [5] were 16 mg/L (≈ 29.3 µM), 24 mg/L (≈ 43.9 µM) and 1.5 mg/L (≈ 2.74 µM), respectively.

On to GENTAMICIN, for which the Activity with Pseudomonas aeruginosa [7] came to 26%; in the experiment with Pseudomonas aeruginosa [6], 59%. Besides, the MIC was 32 mg/L with Pseudomonas aeruginosa [3], 16 mg/L against Pseudomonas aeruginosa [4], 0.19 mg/L in the experiment with Escherichia coli [8] and 2 mg/L with Pseudomonas aeruginosa [5].

Turning to `C[C@@H](O)[C@H]1C(=O)N2C(C(=O)O)=C(SCCNC=N)C[C@H]12` [IMIPENEM ANHYDROUS], the results for the minimum inhibitory concentration (MIC) with Pseudomonas aeruginosa [3], against Pseudomonas aeruginosa [4] and with Pseudomonas aeruginosa [5] were greater than 32 mg/L, greater than 32 mg/L and 2 mg/L (≈ 6.68 µM), respectively. Moreover, in the experiment with Pseudomonas aeruginosa [6], the Activity was 95%.

For `CC1COc2c(N3CCN(C)CC3)c(F)cc3c(=O)c(C(=O)O)cn1c23` (stereo not drawn) [OFLOXACIN], the Activity in the experiment with Pseudomonas aeruginosa [7] stood at 32%; in the experiment with Pseudomonas aeruginosa [6], 68%.

With `O=C(O)c1cn(C2CC2)c2cc(N3CCNCC3)c(F)cc2c1=O` [CIPROFLOXACIN], the minimal inhibitory concentration (MIC) with Pseudomonas aeruginosa [3] was greater than 32 mg/L.

Regarding `CO/N=C(\C(=O)N[C@@H]1C(=O)N2C(C(=O)[O-])=C(C[N+]3(C)CCCC3)CS[C@H]12)c1csc(N)n1`, the results for the minimum inhibitory concentration (MIC) in the experiment on Pseudomonas aeruginosa [3], in the experiment with Pseudomonas aeruginosa [4] and in the experiment with Pseudomonas aeruginosa [5] were 16 mg/L (≈ 33.3 µM), 16 mg/L (≈ 33.3 µM) and 1.5 mg/L (≈ 3.12 µM), respectively.

On to `NC[C@H]1O[C@H](O[C@H]2[C@H](O)[C@@H](O[C@H]3O[C@H](CO)[C@@H](O)[C@H](N)[C@H]3O)[C@H](N)C[C@@H]2N)[C@H](N)C[C@@H]1O` [TOBRAMYCIN], for which the Activity is listed as 9% in the experiment on Pseudomonas aeruginosa [7] and 44% in the experiment with Pseudomonas aeruginosa [6]. In addition, the MIC was greater than 256 mg/L in the experiment on Pseudomonas aeruginosa [3]; 64 mg/L (≈ 137 µM) in the experiment with Pseudomonas aeruginosa [4]; 0.38 mg/L (≈ 0.813 µM) against Escherichia coli [8]; 6 mg/L (≈ 12.8 µM) in the experiment with Escherichia coli [9]; 0.75 mg/L (≈ 1.6 µM) in the experiment on Pseudomonas aeruginosa [5].

Turning to `NCC[C@H](O)C(=O)N[C@@H]1C[C@H](N)[C@@H](O[C@H]2O[C@H](CN)[C@@H](O)[C@H](O)[C@H]2O)[C@H](O)[C@H]1O[C@H]1O[C@H](CO)[C@@H](O)[C@H](N)[C@H]1O` [AMIKACIN], the Activity came out at 9% with Pseudomonas aeruginosa [7] and 19% in the experiment with Pseudomonas aeruginosa [6]. For the same compound, the minimum inhibitory concentration (MIC) worked out at 64 mg/L (≈ 109 µM) in the experiment with Pseudomonas aeruginosa [3]; 48 mg/L (≈ 82 µM) in the experiment on Pseudomonas aeruginosa [4]; 0.75 mg/L (≈ 1.28 µM) against Escherichia coli [8]; 1.5 mg/L (≈ 2.56 µM) against Escherichia coli [9]; 3 mg/L (≈ 5.12 µM) with Pseudomonas aeruginosa [5].

The values above are taken from ChEMBL document CHEMBL1151445, “Molecular epidemiology and mechanisms of carbapenem resistance in Pseudomonas aeruginosa isolates from Spanish hospitals” (2007).
